In publication PMC11293336 (Cell Reports Medicine, 2024):

Columns and labels:
[1] = test system: patients with recurrent high-grade glioma; assay: Dose-limiting toxicities and adverse events of oral terameprocol, GATOR trial; assay type: in vivo, human; conditions: related to terameprocol, all cycles, N = 19
Outline: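 Patients ≥18 y with recurrent supratentorial grade III–IV glioma took oral capsules once daily, days 1–5 every 28 days, fasted; an amended cohort took 6,000 mg/day with a meal within 30 min. 3+3 escalation over 1,200–6,000 mg/day. DLT window was the first 4 weeks: ANC <500/μL, platelets <25,000/μL, febrile neutropenia, hematologic toxicity preventing >80% of dose, grade 3–4 seizure/intracranial hemorrhage, grade 3 QTcF. AEs CTCAE-graded.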

[2] = test system: recurrent high-grade glioma; assay: Tumor response and survival, GATOR trial; assay type: in vivo, human; conditions: oral, 19 participants
Outline: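 Oral dosing 1,200–6,000 mg/day, days 1–5 every 28 days, in recurrent grade III–IV glioma. OS ran from registration to death from any cause, censored at last known alive. PFS ran from registration to progression, censored if still on treatment or at last progression-free date. Medians by Kaplan–Meier; confidence intervals by Brookmeyer-Crowley method.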

[3] = Plasma pharmacokinetics of oral terameprocol, GATOR trial; assay type: in vivo, human; conditions: for AUC(0-inf): AUCINF
[4] = test system: advanced refractory solid tumors; conditions: intravenous; cited from earlier work
[5] = oral 6,000 mg fed, cycle 1 day 4, actual values of 2 patients

In the case of COc1ccc(C[C@@H](C)[C@@H](C)Cc2ccc(OC)c(OC)c2)cc1OC [terameprocol, meso-tetra-O-methyl nordihydroguaiaretic acid], the “Gastrointestinal pain, Grade 1” value [1] is reported as 1 (5.3%) No. of patients (%), the “Gastrointestinal pain, Total” value [1] is reported as 1 (5.3%) No. of patients (%) and the “Hyperglycemia, Grade 1” value [1] is reported as 1(5.3%) No. of patients (%). For the same compound, the “Hyperglycemia, Total” value [1] was 1 (5.3%) No. of patients (%), the “Hyperkalemia, Grade 2” value [1] was 1 (5.3%) No. of patients (%) and the “Hyperkalemia, Total” value [1] was 1 (5.3%) No. of patients (%). For the same compound, the “Hypernatremia, Grade 1” value [1] was 1 (5.3%) No. of patients (%), the “Hypernatremia, Total” value [1] was 1 (5.3%) No. of patients (%) and the “Hypertension, Grade 1” value [1] was 1 (5.3%) No. of patients (%). The “Hypertension, Total” value [1] was 1 (5.3%) No. of patients (%), the “Hypocalcemia, Grade 1” value [1] was 1 (5.3%) No. of patients (%) and the “Hypocalcemia, Total” value [1] was 1 (5.3%) No. of patients (%). The “Hypokalemia, Grade 1” value [1] was 1 (5.3%) No. of patients (%), the “Hypomagnesemia, Grade 1” value [1] was 3 (15.8%) No. of patients (%) and the “Hypomagnesemia, Grade 2” value [1] was 1 (5.3%) No. of patients (%). The “Hypomagnesemia, Total” value [1] was 4 (21.1%) No. of patients (%), the “Hyponatremia, Grade 1” value [1] was 3 (15.8%) No. of patients (%) and the “Hyponatremia, Total” value [1] was 3 (15.8%) No. of patients (%). For the same compound, the “Hypophosphatemia, Grade 1” value [1] was 1 (5.3%) No. of patients (%), the “Hypophosphatemia, Total” value [1] was 1 (5.3%) No. of patients (%) and the “Lymphocyte count decreased, Grade 2” value [1] was 1 (5.3%) No. of patients (%). For the same compound, the “Lymphocyte count decreased, Grade 3” value [1] was 1 (5.3%) No. of patients (%), the “Lymphocyte count decreased, Total” value [1] was 2 (10.5%) No. of patients (%) and the “Mouth sores, Grade 1” value [1] was 1 (5.3%) No. of patients (%). For the same compound, the “Mouth sores, Total” value [1] was 1 (5.3%) No. of patients (%), the “Muscle cramp, Grade 1” value [1] was 1 (5.3%) No. of patients (%) and the “Muscle cramp, Total” value [1] was 1 (5.3%) No. of patients (%). The “Muscle weakness lower limb, Grade 1” value [1] was 1 (5.3%) No. of patients (%), the “Muscle weakness lower limb, Total” value [1] was 1 (5.3%) No. of patients (%) and the “Nausea, Grade 1” value [1] was 3 (15.8%) No. of patients (%). The “Nausea, Total” value [1] was 3 (15.8%) No. of patients (%), the “Platelet count decreased, Grade 1” value [1] was 1 (5.3%) No. of patients (%) and the “Platelet count decreased, Total” value [1] was 1 (5.3%) No. of patients (%). The “Rash, maculopapular, Grade 1” value [1] was 1 (5.3%) No. of patients (%), the “Rash, maculopapular, Total” value [1] was 1 (5.3%) No. of patients (%) and the “Vomiting, Grade 1” value [1] was 2 (10.5%) No. of patients (%). For the same compound, the “Vomiting, Total” value [1] was 2 (10.5%) No. of patients (%), the “Weight loss, Grade 1” value [1] was 1 (5.3%) No. of patients (%) and the “Weight loss, Total” value [1] was 1 (5.3%) No. of patients (%). The “partial or complete responses” value [2] was “no partial or complete responses”, the Cmax ([3]; human, plasma, po, 1200 mg, Cmax, oral 1,200 mg fasted, cycle 1 day 1, mean ± SD) was 30 ± 10 ng/mL and the Cmax ([3]; human, plasma, po, 1200 mg, Cmax, oral 1,200 mg fasted, cycle 1 day 4, mean ± SD) was 30 ± 30 ng/mL. It also gave a half-life ([3]; human, plasma, po, 1200 mg, T1/2, oral 1,200 mg fasted, cycle 1 day 1, 1 patient) of 1.9 h, a Cmax ([3]; human, plasma, po, 2400 mg, Cmax, oral 2,400 mg fasted, cycle 1 day 1, mean ± SD) of 100 ± 50 ng/mL and a Cmax ([3]; human, plasma, po, 2400 mg, Cmax, oral 2,400 mg fasted, cycle 1 day 4, mean ± SD) of 100 ± 60 ng/mL. It also gave a half-life ([3]; human, plasma, po, 2400 mg, T1/2, oral 2,400 mg fasted, cycle 1 day 4, mean ± SD) of 24.8 ± 6.2 h, a Cmax ([3]; human, plasma, po, 3600 mg, Cmax, oral 3,600 mg fasted, cycle 1 day 1, mean ± SD) of 280 ± 190 ng/mL and a Cmax ([3]; human, plasma, po, 3600 mg, Cmax, oral 3,600 mg fasted, cycle 1 day 4, mean ± SD) of 250 ± 140 ng/mL. The half-life ([3]; human, plasma, po, 3600 mg, T1/2, oral 3,600 mg fasted, cycle 1 day 1, mean ± SD) was 6 ± 0.6 h, the half-life ([3]; human, plasma, po, 3600 mg, T1/2, oral 3,600 mg fasted, cycle 1 day 4, mean ± SD) was 6.5 ± 0.8 h and the Cmax ([3]; human, plasma, po, 4800 mg, Cmax, oral 4,800 mg fed, cycle 1 day 4, 1 patient) was 230 ng/mL. For the same compound, the half-life ([3]; human, plasma, po, 4800 mg, T1/2, oral 4,800 mg fed, cycle 1 day 4, 1 patient) was 10.7 h, the Tmax ([3]; human, plasma, po, 4800 mg, oral 4,800 mg fed, cycle 1 day 4, 1 patient) was 5.9 h and the AUC(0-inf) ([3]; human, plasma, po, 6000 mg, oral 6,000 mg fasted, cycle 1 day 1, 1 patient) was 1900 ng·h/mL. It also gave an AUC(0-inf) ([3]; human, plasma, po, 6000 mg, oral 6,000 mg fed, cycle 1 day 1, mean ± SD) of 2400 ± 1800 ng·h/mL, a Cmax ([3]; human, plasma, po, 6000 mg, Cmax, oral 6,000 mg fasted, cycle 1 day 1, mean ± SD) of 200 ± 120 ng/mL and a Cmax ([3]; human, plasma, po, 6000 mg, Cmax, oral 6,000 mg fed, cycle 1 day 1, mean ± SD) of 330 ± 310 ng/mL. For the same compound, the Cmax ([3]; human, plasma, po, 6000 mg, Cmax, oral 6,000 mg fed, cycle 1 day 4, mean ± SD) was 600 ± 570 ng/mL, the half-life ([3]; human, plasma, po, 6000 mg, T1/2, oral 6,000 mg fasted, cycle 1 day 4, 1 patient) was 14.9 h and the half-life ([3]; human, plasma, po, 6000 mg, T1/2, oral 6,000 mg fed, cycle 1 day 1, mean ± SD) was 6.6 ± 2.2 h. The Tmax ([3]; human, plasma, po, 6000 mg, oral 6,000 mg fasted, cycle 1 day 1, median (range; n)) was 4 h, the Tmax ([3]; human, plasma, po, 6000 mg, oral 6,000 mg fed, cycle 1 day 1, median (range; n)) was 4.1 h and the Tmax ([3]; human, plasma, po, 6000 mg, oral 6,000 mg fed, cycle 1 day 4, median (range; n)) was 8 h. The T1/2 ([3]; oral 1,200 mg fasted, cycle 1 day 4, actual values of 2 patients) was 3.1 h, the AUCINF ([3]; oral 2,400 mg fasted, cycle 1 day 1, actual values of 2 patients) was 0.7 μg∗h/mL and the T1/2 ([3]; oral 6,000 mg fasted, cycle 1 day 1, actual values of 2 patients) was 14.9 h. The Cmax ([3]; oral 6,000 mg fasted, cycle 1 day 4, actual values of 2 patients) was 150 ng/mL, the AUCINF [3, 5] was 4.4 μg∗h/mL and the T1/2 [3, 5] was 6.5 h. For the same compound, the “dose at which DLT was demonstrated” value [4] was 3,300 mg/day, the partial response [4] was 1/29 and the stable disease [4] was 6/29.
